Screening results as filed in PubChem.
An excerpt weighted towards active compounds, which were near 1.9% of everything screened.
M5 antag – blocks acetylcholine activation of human M5 receptor. CHO-hM5 cells, Fluo-8 calcium fluorescence, ACh EC80. 360,000 compounds, 0.59% hits. inhibition, % at 3 µM. P08912;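 active = inhibition above a per-plate cutoff, the mean of that plate's test compounds plus 3 SD, cut at about 27% in these data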;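 also: 0% = acetylcholine EC80 with DMSO and 100% = DMSO without agonist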
Target sequence (P08912 whole entry, looked up): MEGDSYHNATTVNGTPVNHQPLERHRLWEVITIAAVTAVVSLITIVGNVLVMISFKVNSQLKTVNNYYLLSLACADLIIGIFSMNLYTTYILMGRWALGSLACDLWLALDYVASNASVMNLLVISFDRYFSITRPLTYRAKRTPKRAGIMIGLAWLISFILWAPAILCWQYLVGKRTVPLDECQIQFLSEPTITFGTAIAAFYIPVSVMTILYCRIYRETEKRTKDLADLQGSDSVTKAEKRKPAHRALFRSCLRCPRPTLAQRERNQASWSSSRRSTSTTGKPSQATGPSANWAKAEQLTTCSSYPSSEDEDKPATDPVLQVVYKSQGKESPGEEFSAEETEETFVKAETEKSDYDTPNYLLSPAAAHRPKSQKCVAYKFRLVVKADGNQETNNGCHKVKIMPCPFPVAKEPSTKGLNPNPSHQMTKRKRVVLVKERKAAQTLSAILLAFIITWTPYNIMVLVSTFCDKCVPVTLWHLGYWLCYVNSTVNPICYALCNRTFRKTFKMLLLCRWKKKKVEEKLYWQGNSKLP
CHRM4 antagonist – antagonists of human muscarinic M4 receptor (CHRM4) | P08173 | CHO-hM4 cells, ACh EC80, Fluo-8 calcium fluorescence | inhibition, % at 3 µM | 360,000 compounds, 0.73% hits | AID 624125;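 active = inhibition above its plate's cutoff, the mean inhibition of sample wells plus 3 SD, cut at about 27% in these data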;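 also: 0% = acetylcholine EC80 with DMSO and 100% = DMSO without agonist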
M5 PAM – positive allosteric modulators of human muscarinic M5 receptor | P08912 | CHO-K1 hM5, Fluo-8 calcium, ACh EC20 PAM; 0% = ACh EC20, 100% = ACh EC100 | activation, % at 3 µM | 360,000 compounds, 0.3% hits | AID 624038;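 active = activation above the run cutoff, the mean activation of all test compounds plus 3 SD, cut at about 18% in these data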
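system = human M5 receptor in CHO-K1 cells | compound = one concentration, 3 µM final (nominal) | schedule = Post-acetylcholine fluorescence recording 140 s | signal = Fluo-8 calcium dye fluorescence, kinetic read | benchmarks = low control EC20 acetylcholine (0%), high control EC100 acetylcholine (100%) | repeats = singlicate, one well per test compound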
M4 PAM – positive allosteric modulators of human muscarinic M4 receptor; P08173; CHO-K1 hM4/Gqi5, Fluo-8 calcium fluorescence, ACh EC20; 0% = ACh EC20, 100% = maximal ACh; activation, % at 3 µM; 360,000 compounds, 0.4% hits; AID 624126;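 active = activation above its plate's cutoff, the mean activation of sample wells plus 3 SD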
CHRM5 agonist – CHRM5 agonism in calcium assay | CHO-K1 hM5 cells, Fluo-8 calcium fluorescence; 0% DMSO wells, 100% maximal acetylcholine response | activation, % at 3 µM | 360,000 compounds, 0.19% hits | AID 624037;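 active = activation above the run's mean over test compounds plus 3 SD, cut at about 23% in these data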;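 also: signal is peak over basal fluorescence ratio across the kinetic read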
M4 ag – agonists of human muscarinic M4 receptor (CHRM4). P08173. CHO-K1 hM4/Gqi5, Fluo-8 calcium fluorescence; vehicle 0%, full acetylcholine response 100%. activation, % at 3 µM. 360,000 compounds, 0.14% hits. AID 624127;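 active = activation above the run mean over all test wells plus 3 SD, cut at about 32% in these data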;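 also: peak over basal fluorescence ratio per well then scaled between controls; 0% = DMSO wells and 100% = acetylcholine at EC100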
Active calls of the source: *.

SMILES	M5 antag	CHRM4 antagonist	M5 PAM	M4 PAM	CHRM5 agonist	M4 ag
Nc1nc(SCc2ccccc2[N+](=O)[O-])c2ncn(Cc3ccccc3)c2n1	20	40*	-14	-9	-4	5
COc1cc2c(cc1OC)C(c1cccc(Br)c1)NC(=O)C2 (centres undefined)	-12	5	24*	-9	11	1
Cc1cccc(OC(=O)NCCOC(=O)N(O)c2ccc(Cl)cc2)c1	32*	10	-13	16	7	12
CC(C)(C)NC(=O)CSc1nnc(-c2ccccn2)n1Cc1ccccc1	2	5	9	12	0	1
O=c1oc2ccccc2c2c1cnc1ccccc12	-3	-12	-1	4	0	2
CCOC(=O)C1(C)CCN1C(=O)c1ccccc1 (centres undefined)	-2	0	4	5	-1	1
CCOC(=O)N1CCN(C(=O)C2CCN(C(=O)c3ccccc3C)CC2)CC1	5	5	2	-3	-6	9
O=C(O)C1C2CCC(O2)C1C(=O)Nc1ccc(F)cc1 (centres undefined)	35*	0	-14	8	-4	3
CCOC(=O)CSC(=S)NC(=O)c1ccc(OC)cc1	2	4	2	35*	3	1
CNC(=S)Nn1cnc2ccccc21	-15	-1	22*	8	3	0
CCCCCCN1C[C@H](n2cc(C3CC3)nn2)[C@@H](O)C[C@@H]1c1ccccc1	0	-12	2	1	0	-1
Cc1ccn2c(NCc3ccccc3)c(-c3cccc(SC4CCCCC4)c3)nc2c1	13	11	-11	-8	-6	4
CS(=O)(=O)N1CCN(c2ccc([N+](=O)[O-])c3cccnc23)CC1	-3	35*	3	21	1	2
O=C(Nc1ccccc1)Nc1ccc2ccccc2c1	33*	2	-33	-21	3	16
O=C(O)c1cc(Cl)ccc1-c1ccc(/C=C/c2cc(C(F)(F)F)[nH]c(=O)n2)o1	0	12	-3	-5	42*	39*
CC(=O)c1c(Cl)nc2cccc3c2c1-c1ccccc1C3=O	-2	-4	15	4	5	1
CCOC(=O)c1sc(NC(=O)Nc2ccccc2)cc1C	46*	15	-19	-7	5	18
CC1CCN(S(=O)(=O)c2ccc(N=NC3=C(O)CC(C)(C)CC3=O)cc2)CC1	2	-11	-3	6	-3	1
COc1cccc(CN2CCNC(=O)C2CC(=O)N(C)C2CCOCC2)c1OC (centres undefined)	28*	7	-8	-3	-6	0
Cc1csc(NC(=O)CSc2nnc(Cn3c(=O)sc4ccccc43)n2-c2ccccc2)n1	6	-5	-6	29*	3	4
COc1ccc(NC(=O)CSc2nc(O)cc(=O)n2-c2ccccc2)cc1	-15	-9	16	12	0	1
Cc1ccc(N(CC(=O)NCCc2ccccc2)C(=O)c2csnn2)cc1	6	12	-2	1	-2	1
CNC(=O)CN(c1ccc(OC)cc1)S(=O)(=O)c1ccc(F)cc1	-7	-11	28*	20*	-6	0
Cc1ccccc1N1C(=O)c2cccc3c(N(C)CCO)ccc(c23)C1=O	15	12	-7	-3	18	17
COc1ccc(F)cc1S(=O)(=O)n1nc(C)cc1C	-4	-3	17	7	-3	0
SMILES	M5 antag	CHRM4 antagonist	M5 PAM	M4 PAM	CHRM5 agonist	M4 ag
O=c1cc2c(nn1Cc1ccc(Cl)cc1)-c1ccccc1CC2	0	7	30*	9	-5	-1
CCc1cc(Cn2nc(-c3ccccc3)cc2C(=O)NCc2ccc(C)cc2)on1	5	-10	-9	-6	1	3
O=C(NNC(=S)NC(=O)c1sc2ccccc2c1Cl)c1ccc(Cl)cc1	8	5	-8	-6	-4	4
Cc1cccc(OCCC(=O)NCC(c2ccco2)N2CCCCC2)c1 (centres undefined)	-5	4	6	-1	-6	0
O=C(CSc1nc2ccccc2c(=O)[nH]1)c1ccccc1	-4	-8	-3	7	2	3
CCOc1cc(/C=C(\C#N)C(N)=O)ccc1OCc1c(C)no[n+]1[O-]	5	-5	3	8	8	3
COc1ccc(CCNC(=O)c2cc(-c3cc(C)cc(C)c3O)n[nH]2)cc1OC	8	39*	-11	-9	-4	6
CCOC(=O)c1sc2nccc(OC)c2c1N=CNOC	18	2	-7	13	-2	0
Cc1ccc(NC(=O)COC(=O)Cn2cnc3c2c(=O)n(C)c(=O)n3C)cc1	1	-15	-6	4	3	2
Fc1cccc(Cc2noc(CN3CCCN(C4Cc5ccccc5C4)CC3)n2)c1	2	54*	-20	-22	-12	2
COc1cc(NC(=S)NCCN2CCOCC2)cc(OC)c1	-2	-9	6	23*	-1	0
CN(C)c1ccc(-c2csc(C(O)c3ccc(F)cc3)n2)cc1 (centres undefined)	-5	10	-17	-13	30*	60*
Oc1ccc(Nc2nc3ccccc3nc2Nc2ccc(O)cc2)cc1	5	27*	-7	-12	4	4
Cn1nnnc1SCCNCc1cc(Cl)ccc1OCc1ccccc1	14	-1	-17	-15	-1	12
Nc1c(-c2ccccc2)cnn1-c1cccc([N+](=O)[O-])c1	7	-5	-17	-4	-8	2
CC(C)(C)C(=O)Nc1ccc(C(=O)CN2C(=O)NC3(CCOc4ccccc43)C2=O)cc1 (centres undefined)	10	1	-9	1	0	7
CC(=O)C1=C(c2ccccc2)NC(=S)NC1c1ccc(O)c(O)c1 (centres undefined)	3	-1	26*	-4	9	0
CC(OC(=O)CC1CCCCC1)C(=O)Nc1ccc(F)cc1 (centres undefined)	1	-5	2	-3	-2	-1
CC(C)CCN1CCC[C@]2(N[C@H](c3ccccc3)[C@@H]3C(=O)N(Cc4ccccc4)C(=O)[C@@H]32)C1=O	3	-13	0	2	2	2
c1ccc(CCn2cnc3ccccc32)cc1	-4	-9	3	13	-5	1
CC1CCN(S(=O)(=O)c2ccc(NC(=O)Cn3nnc(-c4ccccc4F)n3)cc2)CC1	31*	-3	-22	-3	-3	5
CCOC(=O)C(NC(=O)CC)(Nc1cc(C)on1)C(F)(F)F (centres undefined)	-7	-8	6	34*	-3	1
CCn1c(SCC(=O)N2CCCCC2C)nnc1-c1ccco1 (centres undefined)	5	5	-4	-6	-1	1
COCCN(C(=O)CCC(=O)Nc1cc(C)on1)C(C(=O)NC(C)(C)C)c1cccc(OC)c1OC (centres undefined)	-1	6	14	11	-3	0
